Assay [1] concerns J774.A1. As to the kind of experiment: Antiinflammatory activity in mouse J774.A1 cells assessed as decrease in LPS-induced IL-6 secretion preincubated for 30 mins followed by LPS stimulation and measured after 24 hrs by ELISA. It counts as functional, cell-based. The settings on record: for Activity: time 24.5 hrs. In short, it runs like this:
(§1)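 J774A.1 cells pretreated 30 min across a concentration range, then challenged with LPS at 0.5 μg/mL for 24 h. Secreted IL-6 or TNF-α measured in the medium by ELISA, and IC50 taken from dose–response. Mean ± SEM of 3 independent experiments.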
For orientation: ELISA stands for enzyme-linked immunosorbent assay.

In assay [2] the test system is J774.A1. Briefly: Antiinflammatory activity in mouse J774.A1 cells assessed as decrease in LPS-induced TNF-alpha secretion at 20 uM preincubated for 30 mins followed by LPS stimulation and measured after 24 hrs by ELISA. It counts as functional. Also on record: scale not given: the % may be the effect or the level left. The settings on record: time 24.5 hrs. In short, it runs like this: (§2)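 J774A.1 macrophages pretreated 30 min with 20 μM compound, DMSO as negative control. Cells then stimulated with LPS at 0.5 μg/mL for 24 h. IL-6 and TNF-α in the culture medium measured by ELISA.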

The subject of assay [3] is J774.A1. As to the kind of experiment: Antiinflammatory activity in mouse J774.A1 cells assessed as decrease in LPS-induced IL-6 secretion at 20 uM preincubated for 30 mins followed by LPS stimulation and measured after 24 hrs by ELISA. Format: functional. Also on record: scale not given: the % may be the effect or the level left. The settings on record: time 24.5 hrs. In short, it runs like this: as §2

The test system of assay [4] is J774.A1. As to the kind of experiment: Antiinflammatory activity in mouse J774.A1 cells assessed as decrease in LPS-induced TNF-alpha secretion preincubated for 30 mins followed by LPS stimulation and measured after 24 hrs by ELISA. Format: functional, cell-based. The settings on record: for Activity: time 24.5 hrs. In short, it runs like this: as §1
Assay [5] concerns Mus musculus. Briefly: Antiinflammatory activity in C57BL/6J mouse model of LPS-induced acute lung injury assessed as reduction in […] infiltration at 20 mg/kg, po administered 30 mins prior to LPS treatment and measured after 6 hrs by F4/80 antibody staining based assay. Format: functional, organism-based. The settings on record: time 6.5 hrs. The method in brief: (§3)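 Oral pretreatment 30 min before intratracheal LPS at 5 mg/kg, with a saline sham group. Lungs taken at 6 h. Sections immunostained for F4/80 (macrophage marker) or for p-p65, counterstained with hematoxylin. Percentage of positive cells assessed.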

The test system of assay [6] is Mus musculus. As to the kind of experiment: Antiinflammatory activity in C57BL/6J mouse model of LPS-induced acute lung injury assessed as reduction in p-p65 level at 20 mg/kg, po administered 30 mins prior to LPS treatment and measured after 6 hrs by immunohistochemical analysis. It counts as functional, organism-based. The note with it: time 6.5 hrs. In short, it runs like this:
as §3

For assay [7], the system named is Mus musculus. Briefly: Antiinflammatory activity in C57BL/6J mouse model of LPS-induced acute lung injury assessed as reduction in neutrophil count in BALF at 20 mg/kg, po administered 30 mins prior to LPS treatment and measured after 6 hrs by Wright and Giemsa staining based analysis. The note with it: time 6.5 hrs. It counts as functional, organism-based. The method in brief: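 Oral dosing 30 min before intratracheal LPS at 5 mg/kg, with a saline sham group. BALF collected at 6 h and neutrophils counted by Wright-Giemsa staining, given relative to control. Mean ± SEM, n = 8.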

Activity calls are given as the source filed them. The calls are words filed in the database; no cut-off is given here.

In general, IC50 refers to the concentration at which inhibition is half-maximal. For `O=[N+]([O-])c1ccc(N2CCN(c3ccc(S(=O)(=O)Cc4cccc(F)c4)cc3[N+](=O)[O-])CC2)cc1`, the IC50 with J774.A1 [1] is 6.01 µM; in the assay on J774.A1 [4] it was 23.4 µM. Also, the Activity entry in the assay with J774.A1 [1] was “Dose-Dependent Effect”; in the assay on J774.A1 [2] it was 12.18%; with J774.A1 [3], 68.87%. For the same molecule, the result with J774.A1 [4] was Active.
Consider `CC(=O)N1CCN(c2ccc(S(=O)(=O)Cc3ccccc3)cc2[N+](=O)[O-])CC1`, for which the Activity in the assay with J774.A1 [2] stood at 19.12%; in the assay with J774.A1 [3], 40.41%.
As for `Cc1ccc(CS(=O)(=O)c2ccc(N3CCN(CCO)CC3)c([N+](=O)[O-])c2)cc1`, the outcome with J774.A1 [2] and in the assay on J774.A1 [3] was inactive.
Turning to `COCCN1CCN(c2ccc(S(=O)(=O)Cc3cccc(OC)c3)cc2[N+](=O)[O-])CC1`, the outcome in the assay with J774.A1 [2] and with J774.A1 [3] was inactive.
As for `CC(=O)N1CCN(c2ccc(S(=O)(=O)Cc3ccc(F)cc3)cc2[N+](=O)[O-])CC1`, the Activity is on record as 10.99% in the assay with J774.A1 [2] and 33.81% in the assay on J774.A1 [3].
Taken in the same sequence, the figures for `COc1cccc(CS(=O)(=O)c2ccc(N(C)C)c([N+](=O)[O-])c2)c1` were “inactive” and 8.62%.
For `CCN1CCN(c2ccc(S(=O)(=O)Cc3ccc(F)cc3)cc2[N+](=O)[O-])CC1` the same measures were “inactive” and 31.39%.
Taken in the same sequence, the figures for `O=[N+]([O-])c1cccc(CN2CCN(c3ccc(S(=O)(=O)Cc4cccc(F)c4)cc3[N+](=O)[O-])CC2)c1` were 22.51% and 59.44%.
Turning to `CN(C)CCS(=O)(=O)Cc1ccc(Br)cc1`, the result with J774.A1 [2] was inactive. In addition, the Activity in the assay with J774.A1 [3] is recorded as 79.61%.
Regarding `CCN1CCN(c2ccc(S(=O)(=O)Cc3ccc(C)cc3)cc2[N+](=O)[O-])CC1`, the outcome with J774.A1 [2] was inactive. Also, the Activity in the assay on J774.A1 [3] was found to be 52.95%.
Turning to `O=[N+]([O-])c1ccc(N2CCN(c3ccc(S(=O)(=O)Cc4ccccc4)cc3[N+](=O)[O-])CC2)cc1`, the outcome in the assay with J774.A1 [2] was inactive. The Activity in the assay on J774.A1 [3] worked out at 51.52%.
Taken in the same sequence, the figures for `O=[N+]([O-])c1cc(S(=O)(=O)Cc2ccc(F)cc2)ccc1N1CCN(CCO)CC1` were 29.96% and 54.2%.
In the case of `CCN1CCN(c2ccc(S(=O)(=O)Cc3cccc(F)c3)cc2[N+](=O)[O-])CC1`, the Activity is 24.43% in the assay with J774.A1 [2] and 58.89% in the assay on J774.A1 [3].
Take `C[C@@H]1C[C@H]2[C@@H]3CCC4=CC(=O)C=C[C@]4(C)[C@@]3(F)[C@@H](O)C[C@]2(C)[C@@]1(O)C(=O)CO`: the result in the assay with Mus musculus [5], in the assay on Mus musculus [6] and in the assay with Mus musculus [7] was Active.
For `COCCN1CCN(c2ccc(S(=O)(=O)Cc3ccc(F)cc3)cc2[N+](=O)[O-])CC1`, in the assay with J774.A1 [2], the result was inactive. For the same molecule, the Activity in the assay with J774.A1 [3] worked out at 12.89%.
Turning to `Cc1ccc(CS(=O)(=O)c2ccc(N3CCN(c4ccc([N+](=O)[O-])cc4)CC3)c([N+](=O)[O-])c2)cc1`, the result in the assay with J774.A1 [2] and with J774.A1 [3] was inactive.
Regarding `CN1CCN(c2ccc(S(=O)(=O)Cc3ccccc3)cc2[N+](=O)[O-])CC1`, the Activity in the assay on J774.A1 [2] stood at 16.86%; with J774.A1 [3] it was 53.04%.
Taken in the same sequence, the figures for `O=[N+]([O-])c1cc(S(=O)(=O)Cc2cccc(F)c2)ccc1N1CCN(CCO)CC1` were “inactive” and 4.55%.
For `CN(C)c1ccc(S(=O)(=O)Cc2ccc(F)cc2)cc1[N+](=O)[O-]` the same measures were “inactive” and “inactive”.
Taken in the same sequence, the figures for `O=[N+]([O-])c1cccc(CN2CCN(c3ccc(S(=O)(=O)Cc4ccccc4)cc3[N+](=O)[O-])CC2)c1` were “inactive” and 57.27%.
`COCCN1CCN(c2ccc(S(=O)(=O)Cc3cccc(F)c3)cc2[N+](=O)[O-])CC1`: the result in the assay on J774.A1 [2] was inactive. The Activity in the assay with J774.A1 [3] came out at 0.29%.
`CC(=O)N1CCN(c2ccc(S(=O)(=O)Cc3cccc(F)c3)cc2[N+](=O)[O-])CC1`: the IC50 in the assay on J774.A1 [1] was 14.7 µM; in the assay with J774.A1 [4], 28.9 µM. Besides, the values for the Activity entry in the assay with J774.A1 [1], in the assay on J774.A1 [2] and in the assay with J774.A1 [3] were “Dose-Dependent Effect”, 36.28% and 62.38%, respectively. Besides, the outcome in the assay with J774.A1 [4] was Active.
Consider `COc1cccc(CS(=O)(=O)c2ccc(N3CCNCC3)c([N+](=O)[O-])c2)c1`, for which, in the assay with J774.A1 [2], the outcome was inactive. Moreover, the Activity with J774.A1 [3] is listed as 18.18%.
Turning to `COCCN1CCN(c2ccc(S(=O)(=O)Cc3ccc(C)cc3)cc2[N+](=O)[O-])CC1`, the outcome in the assay with J774.A1 [2] was inactive. For the same molecule, the Activity in the assay with J774.A1 [3] is given as 2.98%.
Take `CN(C)c1ccc(S(=O)(=O)Cc2ccccc2)cc1[N+](=O)[O-]`: the result in the assay on J774.A1 [2] and in the assay with J774.A1 [3] was inactive.
`O=[N+]([O-])c1cc(S(=O)(=O)Cc2ccccc2)ccc1N1CCN(CCO)CC1`: the Activity with J774.A1 [2] came out at 29.04%; with J774.A1 [3], 56.59%.
For `COc1cccc(CS(=O)(=O)c2ccc(N3CCN(CCO)CC3)c([N+](=O)[O-])c2)c1` the same measures were “inactive” and 15.23%.
For `CCN1CCN(c2ccc(S(=O)(=O)Cc3ccccc3)cc2[N+](=O)[O-])CC1` the same measures were “inactive” and 21.24%.
Taken in the same sequence, the figures for `CC(=O)N1CCN(c2ccc(S(=O)(=O)Cc3ccc(C)cc3)cc2[N+](=O)[O-])CC1` were “inactive” and 16.83%.
With `COc1cccc(CS(=O)(=O)c2ccc(N3CCN(C(C)=O)CC3)c([N+](=O)[O-])c2)c1`, in the assay on J774.A1 [2], the outcome was inactive. Besides, in the assay on J774.A1 [3], the Activity turned out to be 5.7%.
For the molecule `O=[N+]([O-])c1cccc(CN2CCN(c3ccc(S(=O)(=O)Cc4ccc(F)cc4)cc3[N+](=O)[O-])CC2)c1`, the results for the Activity with J774.A1 [2] and with J774.A1 [3] were 27.46% and 59.52%, respectively.
Taken in the same sequence, the figures for `COCCN1CCN(c2ccc(S(=O)(=O)Cc3ccccc3)cc2[N+](=O)[O-])CC1` were “inactive” and “inactive”.
For `COc1cccc(CS(=O)(=O)c2ccc(N3CCN(c4ccc([N+](=O)[O-])cc4)CC3)c([N+](=O)[O-])c2)c1` the same measures were “inactive” and 66.21%.
Turning to `COc1cccc(CS(=O)(=O)c2ccc(N3CCN(Cc4cccc([N+](=O)[O-])c4)CC3)c([N+](=O)[O-])c2)c1`, in the assay with J774.A1 [2], the outcome was inactive. The Activity in the assay with J774.A1 [3] came out at 41.95%.
For the molecule `O=[N+]([O-])c1ccc(N2CCN(c3ccc(S(=O)(=O)Cc4ccc(F)cc4)cc3[N+](=O)[O-])CC2)cc1`, the results for the Activity in the assay with J774.A1 [2] and with J774.A1 [3] were 18.6% and 62.47%, respectively.
For the molecule `O=[N+]([O-])c1ccc(CN2CCN(c3ccc(S(=O)(=O)Cc4ccc(F)cc4)cc3[N+](=O)[O-])CC2)cc1`, the outcome with J774.A1 [1] and in the assay on J774.A1 [4] was inactive. The Activity with J774.A1 [2] was found to be 26.45%; in the assay with J774.A1 [3], 71.54%.
For the molecule `CN(C)c1ccc(S(=O)(=O)Cc2cccc(F)c2)cc1[N+](=O)[O-]`, the result in the assay on J774.A1 [2] and with J774.A1 [3] was inactive.

Source of the values: ChEMBL document CHEMBL5223148, “Design, synthesis, and bioactivity evaluation of novel 1-(4-(benzylsulfonyl)-2-nitrophenyl) derivatives as potential anti-inflammatory agents against LPS-induced acute lung injury” (Bioorg Med Chem Lett, 2023).
